Source: ChEMBL document CHEMBL1122643, “Alpha-adrenoreceptor reagents. 2. Effects of modification of the 1,4-benzodioxan ring system on alpha-adrenoreceptor activity” (J Med Chem, 1984)
Calls of active or inactive are those of the source. No cut-off for these calls is given here.

Assays:
[1] = biological target: T1, Alpha-2 adrenergic receptor (Mus musculus) (UniProt P30545+Q01338+Q01337); assay: Ability to antagonize the inhibitory effect of clonidine on the mouse vas deferens is the presynaptic alpha-2 adrenergic receptor antagonist potency relative to idazoxan = 1.; format: functional, tissue-based
Method in brief: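 Male adult mouse vasa deferentia (MFI >30 g), 0.5 g initial tension, Mg-free Krebs, 30 °C, 95% O2/5% CO2. Field stimulation at 0.1 Hz, 3-ms pulses, 100-140 V set to give ~100-mg twitch, recorded isometrically.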

[2] = biological target: T1, Alpha-2 adrenergic receptor (Mus musculus); assay: Presynaptic alpha-2 adrenergic receptor from mouse vas deferens agonistic activity relative to clonidine = 1.; format: functional, tissue-based
Method in brief: (§1)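 Isolated tissue agonist test, potency compared directly with the standard in the same experiment. Standard dose-response curves were run before and after the test compound's curve. Rat anococcygeus (male Sprague-Dawley, 200-250 g; Krebs, 30 °C, 95% O2/5% CO2) was compared with phenylephrine. Field-stimulated mouse vas deferens (0.1 Hz, Mg-free Krebs, 30 °C) was compared with clonidine.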

[3] = biological target: T2, Adrenergic receptor alpha-1 (Rattus norvegicus) (UniProt P15823+P23944+P43140); assay: Agonism in vitro at Alpha-1 adrenoceptor determined in rat anococcygeus preparation.; format: functional; method in brief: as §1
[4] = biological target: T2, Adrenergic receptor alpha-1 (Rattus norvegicus); assay: In vitro inhibition of the contractile effect of phenylephrine on the isolated rat anococcygeus; potency relative to idazoxan; Inactive.; format: functional
[5] = biological target: T2, Adrenergic receptor alpha-1 (Rattus norvegicus); assay: Agonism at Alpha-1 adrenoceptor determined in rat anococcygeus preparation; Inactive.; format: functional; method in brief: as §1
[6] = Selectivity between pre- and post-synaptic sites of action.; format: functional
[7] = biological target: T2, Adrenergic receptor alpha-1 (Rattus norvegicus); assay: In vitro inhibition of the contractile effect of phenylephrine on the isolated rat anococcygeus; potency relative to idazoxan.; format: functional
[8] = biological target: T1, Alpha-2 adrenergic receptor (Mus musculus); assay: Presynaptic alpha-2 adrenergic receptor agonistic activity in mouse vas deferens relative to clonidine; format: functional, tissue-based; method in brief: as §1
[9] = biological target: T3, Alpha-2 adrenergic receptor (Mus musculus, UniProt P30545+Q01338+Q01337); assay: Alpha-2 adrenergic receptor […] in mouse vas deferens relative to clonidine; format: functional, tissue-based; method in brief: as §1
T3 sequence (P30545 whole entry): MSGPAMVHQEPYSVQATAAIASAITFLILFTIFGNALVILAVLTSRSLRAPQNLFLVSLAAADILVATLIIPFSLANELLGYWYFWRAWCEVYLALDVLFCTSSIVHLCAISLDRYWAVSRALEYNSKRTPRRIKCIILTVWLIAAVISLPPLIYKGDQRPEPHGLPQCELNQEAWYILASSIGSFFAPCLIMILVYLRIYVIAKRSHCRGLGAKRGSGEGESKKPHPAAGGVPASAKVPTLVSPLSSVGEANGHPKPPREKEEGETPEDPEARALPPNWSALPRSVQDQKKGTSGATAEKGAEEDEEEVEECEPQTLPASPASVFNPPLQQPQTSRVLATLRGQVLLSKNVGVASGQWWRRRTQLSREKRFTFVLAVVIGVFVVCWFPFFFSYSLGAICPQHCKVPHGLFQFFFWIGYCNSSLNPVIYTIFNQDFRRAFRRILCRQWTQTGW
T3 sequence (Q01338 whole entry): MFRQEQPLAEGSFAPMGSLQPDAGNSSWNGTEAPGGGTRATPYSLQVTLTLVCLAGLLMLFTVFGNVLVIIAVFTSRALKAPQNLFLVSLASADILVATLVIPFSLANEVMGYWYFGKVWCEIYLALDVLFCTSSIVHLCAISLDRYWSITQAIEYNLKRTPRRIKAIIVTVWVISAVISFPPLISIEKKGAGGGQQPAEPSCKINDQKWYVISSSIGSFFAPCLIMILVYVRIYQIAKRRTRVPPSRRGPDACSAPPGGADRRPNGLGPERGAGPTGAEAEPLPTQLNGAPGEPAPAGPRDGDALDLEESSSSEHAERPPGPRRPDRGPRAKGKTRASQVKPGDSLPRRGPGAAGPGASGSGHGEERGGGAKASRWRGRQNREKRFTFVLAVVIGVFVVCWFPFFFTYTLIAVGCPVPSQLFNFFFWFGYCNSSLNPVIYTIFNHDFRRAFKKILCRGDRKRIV
T3 sequence (Q01337 whole entry): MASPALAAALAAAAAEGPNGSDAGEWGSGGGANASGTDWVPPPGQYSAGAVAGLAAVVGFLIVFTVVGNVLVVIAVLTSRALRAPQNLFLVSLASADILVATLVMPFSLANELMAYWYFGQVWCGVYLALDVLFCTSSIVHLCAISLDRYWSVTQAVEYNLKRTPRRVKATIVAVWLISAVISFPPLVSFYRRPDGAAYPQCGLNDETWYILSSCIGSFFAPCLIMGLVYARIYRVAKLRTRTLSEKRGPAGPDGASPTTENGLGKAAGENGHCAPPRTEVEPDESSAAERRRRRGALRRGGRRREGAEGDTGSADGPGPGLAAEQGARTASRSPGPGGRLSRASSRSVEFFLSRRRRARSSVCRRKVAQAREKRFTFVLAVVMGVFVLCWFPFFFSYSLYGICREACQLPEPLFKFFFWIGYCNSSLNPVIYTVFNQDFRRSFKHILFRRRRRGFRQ

Row | SMILES | Antagonist potency [1] | Agonist potency [2] | Agonist potency [3] | Antagonist potency [4] | Agonist potency [5] | Ratio [6] | Antagonist potency [7] | Agonist potency [8] | pA2 [9]
1 | c1ccc2c(c1)OCCC(C1=NCCN1)O2 (configuration not stated) | 0.04 | inactive | < 0.0005 | inactive |  |  |  |  | 
2 | COc1cccc2c1OC(C1=NCCN1)C2 (configuration not stated) | 0.07 | inactive | 0.3 | inactive |  |  |  |  | 
3 | c1ccc(CCC2(C3=NCCN3)Cc3ccccc3O2)cc1 (configuration not stated) | 0.07 | inactive |  |  | inactive | 1 | 0.07 |  | 
4 | Cc1ccc2c(c1)CC(C1=NCCN1)O2 (configuration not stated) | 1 | inactive |  |  | inactive | 0.44 | 2.25 |  | 
5 | Oc1cccc2c1OC(C1=NCCN1)C2 (configuration not stated) | 0.04 | inactive | 0.24 | inactive |  |  |  |  | 
6 | Cc1cc(C)c2c(c1)CC(C1=NCCN1)O2 (configuration not stated) | 0.3 | inactive | 0.03 | inactive |  |  |  |  | 
7 | CC1(C2=NCCN2)Oc2ccccc2O1 | 0.001 | inactive | 0.05 |  |  | 0.1 | 0.01 |  | 
8 | c1ccc2c(c1)CC(C1=NCCN1)S2 (configuration not stated) | 0.1 |  |  |  | inactive | 0.14 | 0.69 | 0.001 | 
9 | Cc1cc2c(cc1C)OC(C1=NCCN1)C2 (configuration not stated) | 0.7 | inactive |  |  | inactive | 0.8 | 0.9 |  | 
10 | Cc1ccc2c(c1)OC(C1=NCCN1)C2 (configuration not stated) | 0.46 | inactive |  |  | inactive | 0.2 | 2.25 |  | 
11 | COc1ccc2c(c1)OC(C1=NCCN1)C2 (configuration not stated) | 0.07 | inactive |  |  | inactive | 0.2 | 0.35 |  | 
12 | Cl.c1ccc2c(c1)CC(C1=NCCN1)O2 (configuration not stated) | 1.7 | inactive | 0.01 |  |  | 10.6 | 0.16 |  | 8.35
13 | Cc1cccc2c1OC(C1=NCCN1)C2.Cl (configuration not stated) | 1.6 | inactive |  |  | inactive | 2.4 | 0.67 |  | 8.22
14 | Fc1ccc2c(c1)CC(C1=NCCN1)O2 (configuration not stated) | 1.07 | inactive |  |  | inactive | 0.2 | 5.6 |  | 
15 | c1ccc2c(c1)CC(C1=NCCN1)CO2 (configuration not stated) | 0.01 | inactive |  |  | inactive | 0.01 | 1 |  | 
16 | Clc1ccc2c(c1Cl)OC(C1=NCCN1)C2 (configuration not stated) | 0.12 |  | 0.001 | inactive |  |  |  | 0.03 | 
17 | Clc1cccc2c1CC(C1=NCCN1)O2 (configuration not stated) | 2 | inactive | 1 | inactive |  |  |  |  | 
18 | CC(=O)c1ccc2c(c1)CC(C1=NCCN1)O2 (configuration not stated) | 0.003 | inactive | 0.02 | inactive |  |  |  |  | 
19 | Cc1ccc(C)c2c1CC(C1=NCCN1)O2 (configuration not stated) | 0.03 |  | 0.5 | inactive |  |  |  | 0.14 | 
20 | c1ccc2c(c1)CCC(C1=NCCN1)O2 (configuration not stated) | 0.01 | inactive |  |  | inactive | 0.01 | 1 |  | 
21 | Clc1cc(Cl)c2c(c1)CC(C1=NCCN1)O2 (configuration not stated) | 0.06 |  | 0.14 | inactive |  |  |  | < 0.0001 | 
22 | Oc1ccc2c(c1)CC(C1=NCCN1)O2 (configuration not stated) | 0.02 |  | 0.25 | inactive |  |  |  | 0.02 | 
23 | Oc1ccc2c(c1)OC(C1=NCCN1)C2 (configuration not stated) | 0.04 |  | 1.5 | inactive |  |  |  | 0.02 | 
24 | CC1c2ccccc2OC1C1=NCCN1 (configuration not stated) | 0.03 | inactive |  |  | inactive | 0.3 | 0.1 |  | 
25 | Brc1ccc2c(c1)CC(C1=NCCN1)O2 (configuration not stated) | 0.2 |  | 0.026 | inactive |  |  |  | < 0.001 | 
26 | c1ccc2c(c1)OC(C1=NCCN1)O2 | 0.001 | inactive | 0.005 | inactive |  |  |  |  | 
27 | c1ccc2sc(C3=NCCN3)cc2c1 | 0.001 | inactive |  |  | inactive | 0.02 | 0.05 |  | 
28 | Cl.Clc1cccc2c1OC(C1=NCCN1)C2 (configuration not stated) | 0.64 | inactive |  |  | inactive | 0.64 | 1 |  | 7.64
29 | c1ccc2oc(C3=NCCN3)cc2c1 | 0.01 |  | < 0.001 |  |  |  |  | < 0.0003 | 
30 | Cc1cccc2c1CC(C1=NCCN1)O2 (configuration not stated) | 0.1 |  | 1.3 | inactive |  |  |  | 0.2 | 
